According to ChEMBL document CHEMBL1123760, “Synthesis and oral antifungal activity of novel azolylpropanolones and related compounds” (1987):
Values after ≈ are worked out from the molar mass of the structure shown.

Assays:
Assay type in all cases: functional
[1] = system: Aspergillus fumigatus; assay: In vitro antifungal activity against Aspergillus fumigatus
Outline: (§1)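 Broth microdilution MIC in Sabouraud's glucose broth; final inocula 1 × 10^5 cells/mL (yeast) or 1 × 10^5 conidia/mL (mold and dermatophyte).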

[2] = system: Candida albicans; assay: In vitro antifungal activity against Candida albicans; conditions: Candida albicans; read-out: MIC; outline: as §1
[3] = system: Candida albicans; assay: Minimum effective concentration for inhibition of pseudomycelium formation in Candida albicans; conditions: for minimal effective concentration: Candida albicans, read-out: MEC
Outline: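 C. albicans KE-2 (clinical isolate) at a final 1 × 10^6 yeast cells/mL in EMEM with 20% calf serum; compounds diluted by the same microtiter system as for MICs. After incubation, wells were Giemsa-stained (5% in phosphate buffer) and read by microscope. MEC is the lowest concentration preventing typical pseudomycelium formation.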

[4] = system: Mus musculus; assay: Ratio of in vivo number of survivors / total infected; design: reference not given here
[5] = system: Trichophyton benhamiae; assay: In vitro antifungal activity against Trichophyton asteroides; outline: as §1
[6] = system: Cavia porcellus; assay: Number of skin sections yielding negative culture / total (48) (percentage) in guinea pig dermatophytosis at dose of 40 mg/kg […]. (Value is from Six skin sections cut out from each treated site)
Outline: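 Guinea pigs infected with Trichophyton asteroides, four animals each with two lesion sites. Oral 40 mg/kg once daily for 10 days (day 3 to day 12). Read-out is the rate of negative cultures from infected skin sections.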

[7] = system: Mus musculus; assay: In vivo activity against subacute systemic murine candidiasis in mice at a daose of 12.5-100 mg/kg dosage range. Value was determined at day 15 after infection; conditions: 360 h
[8] = Aspergillus fumigatus, read-out: MIC
[9] = Trichophyton benhamiae, read-out: MIC

| SMILES | MIC [1] | MIC [2] | MEC [3] | No. of survivors [4] | MIC [5] | No. total [6] | ED50 [7] | MIC [1, 8] | minimal effective concentration [3] | MIC [5, 9] |
| --- | --- | --- | --- | --- | --- | --- | --- | --- | --- | --- |
| OC(c1ccc(F)cc1)C(O)(Cn1cncn1)c1ccc(Cl)cc1Cl (stereo in doubt; 92) | 25 µg/mL (≈ 65.4 µM) | 50 µg/mL (≈ 131 µM) | 0.08 µg/mL | 8 | 0.1 µg/mL (≈ 0.262 µM) | 11 | 25.6 mg/kg | – | – | – |
| CC(C)C(=O)C(O)(Cn1cncn1)c1ccc(Cl)cc1 (stereo in doubt; 39) | – | – | – | – | 0.1 µg/mL (≈ 0.34 µM) | – | 14.7 mg/kg | – | – | – |
| O=C(c1ccc(Cl)cc1Cl)C(O)(Cn1cncn1)c1ccc(Cl)cc1Cl (stereo not given) | – | 50 µg/mL (≈ 116 µM) | – | 7 | – | 27 | 32.3 mg/kg | > 100 µg/mL | 0.16 µg/mL | 0.1 µg/mL (≈ 0.232 µM) |
| O=C(c1ccc(Cl)cc1Cl)C(O)(Cn1cncn1)c1ccc(F)cc1 (stereo not given) | – | 100 µg/mL (≈ 263 µM) | – | 8 | – | – | 20.2 mg/kg | > 100 µg/mL | 0.31 µg/mL | 0.1 µg/mL (≈ 0.263 µM) |
| CC(C)C(=O)C(O)(Cn1cncn1)c1ccc(Cl)cc1Cl (stereo not given) | – | 100 µg/mL (≈ 305 µM) | – | 8 | – | 7 | 22.6 mg/kg | 100 µg/mL (≈ 305 µM) | 0.04 µg/mL | 0.1 µg/mL (≈ 0.305 µM) |
| CC(=O)N1CCN(c2ccc(OCC3COC(Cn4ccnc4)(c4ccc(Cl)cc4Cl)O3)cc2)CC1 (stereo not given) [KETOCONAZOLE] | – | – | – | – | – | – | 32.3 mg/kg | – | – | – |
| Clc1ccc([C@@]2(Cn3cncn3)OC3(CCCCC3)O[C@@H]2c2ccc(Cl)cc2Cl)cc1 | – | > 100 µg/mL | – | 0 | – | – | – | > 100 µg/mL | 5 µg/mL | 0.1 µg/mL (≈ 0.209 µM) |
| Cc1ccc(C(=O)C(O)(Cn2cncn2)c2ccccc2Cl)cc1 (stereo not given) | – | > 100 µg/mL | – | 1 | – | – | – | > 100 µg/mL | 2.5 µg/mL | 0.8 µg/mL (≈ 2.34 µM) |
| O=C(c1ccccc1)C(O)(Cn1cncn1)c1ccc(Cl)cc1Cl (stereo not given) | – | > 100 µg/mL | – | 7 | – | – | – | > 100 µg/mL | 1.25 µg/mL | 0.1 µg/mL (≈ 0.276 µM) |
| CC(C)C(=O)C(O)(Cn1ccnc1)c1ccc(Cl)cc1 (stereo not given) | – | > 100 µg/mL | – | 2 | – | – | – | 25 µg/mL (≈ 85.4 µM) | 0.08 µg/mL | 0.2 µg/mL (≈ 0.683 µM) |
| CCC(=O)C(O)(Cn1cncn1)c1ccc(Cl)cc1Cl (stereo not given) | – | 100 µg/mL (≈ 318 µM) | – | 2 | – | – | – | 100 µg/mL (≈ 318 µM) | 0.04 µg/mL | 0.1 µg/mL (≈ 0.318 µM) |
